In ChEMBL document CHEMBL1938372, “Design and synthesis of conformationally constrained inhibitors of non-nucleoside reverse transcriptase” (J Med Chem, 2011):
Active and inactive are the calls of the source. The rule behind the calls is not given here.

Columns and labels:
[1] = Inhibition of Human immunodeficiency virus reverse transcriptase by SPA assay
[2] = tested on: Human immunodeficiency virus; experiment: Antiviral activity against Human immunodeficiency virus expressing wild type reverse transcriptase infected in human MT4 cells by p24 antigen assay in the presence of 10% FBS; assay type: functional; details: Human immunodeficiency virus 1, MT4; read-out: CIC95
Procedure, shortened: (§1)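 MT-4 human T-lymphoid cells in RPMI 1640 with either 10% FBS or 50% NHS; CIC95 taken as the concentration inhibiting virus spread/replication by >95%. Geometric mean of at least two determinations, individual values within 2-fold; SEM given when ≥3 determinations.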

[3] = molecular target: Human immunodeficiency virus type 1 reverse transcriptase (Human immunodeficiency virus 1, UniProt Q72547, K103N); experiment: Inhibition of Human immunodeficiency virus reverse transcriptase K103N mutant by SPA assay
Procedure, shortened: (§2)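 Recombinant HIV-1 RT polymerase scintillation proximity assay run with mutant enzyme, reported as Ki (nM). Values are geometric means of at least two determinations, each within 2-fold of the mean; SEM is given where there were ≥3 determinations.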

[4] = tested on: Human immunodeficiency virus; experiment: Antiviral activity against Human immunodeficiency virus expressing wild type reverse transcriptase infected in human MT4 cells by p24 antigen assay in the presence of 50% normal human serum; assay type: functional; details: Human immunodeficiency virus 1, MT4; read-out: CIC95; procedure, shortened: as §1
[5] = molecular target: Human immunodeficiency virus type 1 reverse transcriptase (Human immunodeficiency virus 1, UniProt Q72547, Y181C); experiment: Inhibition of Human immunodeficiency virus reverse transcriptase Y181C mutant by SPA assay; procedure, shortened: as §2
[6] = tested on: MT4; experiment: Cytotoxicity against human MT4 cells up to 8.3 uM; assay type: cell-based
Procedure, shortened: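 MT-4 cells in RPMI 1640 with 10% FBS or 50% NHS, run alongside the antiviral CIC95 assay; cytotoxicity checked up to the assay upper limit of 8.3 μM.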

[7] = tested on: Human immunodeficiency virus; experiment: Antiviral activity against Human immunodeficiency virus expressing reverse transcriptase K103N mutant infected in human MT4 cells by p24 antigen assay in the presence of 10% FBS; assay type: functional; details: Human immunodeficiency virus 1, MT4; read-out: CIC95
Procedure, shortened: (§3)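 Antiviral spread assay in MT-4 human T-lymphoid cells kept in RPMI 1640 with 10% FBS. Value is the CIC95, the concentration inhibiting virus replication by >95%. Reported as the geometric mean of at least two determinations, all within 2-fold of the mean. Cytotoxicity was checked up to the assay upper limit of 8.3 μM.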

[8] = tested on: Canis familiaris; experiment: Dose normalised AUC in Beagle dog at 2 mg/kg, po by LC-MS analysis; assay type: ADME, organism-based, Canis lupus familiaris; design: dose 2 mg/kg, route oral; details: in vivo
Procedure, shortened: (§4)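 PK in Sprague-Dawley rats (iv solution in DMSO via an indwelling jugular cannula, or oral suspension in aqueous methylcellulose/Methocel) and beagle dogs (iv and oral given crossover, same vehicles). Plasma levels by LC-MS. F from oral versus iv dose-normalized AUC. Average of at least two animals; rat values within 25% of the mean.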

[9] = tested on: Human immunodeficiency virus; experiment: Antiviral activity against Human immunodeficiency virus harboring reverse transcriptase K103N/P225H double mutant assessed as inhibition of viral replication; assay type: functional, organism-based
Procedure, shortened: (§5)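 Phenosense cell culture assay against a panel of clinically derived RT mutant viruses in the presence of 10% FBS. IC50 is the compound concentration blocking 50% of viral replication. Each value is the average of two determinations.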

[10] = tested on: Human immunodeficiency virus; experiment: Antiviral activity against Human immunodeficiency virus expressing reverse transcriptase Y181C mutant infected in human MT4 cells by p24 antigen assay in the presence of 10% FBS; assay type: functional; details: Human immunodeficiency virus 1, MT4; read-out: CIC95; procedure, shortened: as §3
[11] = tested on: Human immunodeficiency virus; experiment: Antiviral activity against Human immunodeficiency virus harboring reverse transcriptase G190A mutant assessed as inhibition of viral replication; assay type: functional, organism-based; procedure, shortened: as §5
[12] = Plasma clearance in Sprague-Dawley rat at 10 mg/kg, po and 2 mg/kg, iv; assay type: ADME, organism-based; procedure, shortened: as §4
[13] = tested on: Human immunodeficiency virus; experiment: Antiviral activity against Human immunodeficiency virus harboring reverse transcriptase K103N/Y181C/G190A triple mutant assessed as inhibition of viral replication; assay type: functional, organism-based; procedure, shortened: as §5
[14] = tested on: Human immunodeficiency virus; experiment: Antiviral activity against Human immunodeficiency virus harboring reverse transcriptase V106A/G190A/F227L triple mutant assessed as inhibition of viral replication; assay type: functional, organism-based; procedure, shortened: as §5
[15] = tested on: Human immunodeficiency virus; experiment: Antiviral activity against Human immunodeficiency virus harboring reverse transcriptase L100l/K103N/P225P/H triple mutant assessed as inhibition of viral replication; assay type: functional, organism-based; procedure, shortened: as §5
[16] = Half life in Beagle dog at 2 mg/kg, po and 1 mg/kg, iv; assay type: ADME, organism-based, Canis lupus familiaris; details: in vivo; procedure, shortened: as §4
[17] = tested on: Rattus norvegicus; experiment: Dose normalised AUC in Sprague-Dawley rat at 10 mg/kg, po by LC-MS analysis; assay type: ADME, organism-based; design: dose 10 mg/kg, route oral; details: in vivo; procedure, shortened: as §4
[18] = tested on: Human immunodeficiency virus; experiment: Antiviral activity against Human immunodeficiency virus harboring reverse transcriptase G190S mutant assessed as inhibition of viral replication; assay type: functional, organism-based; procedure, shortened: as §5
[19] = Volume of distribution in Beagle dog at 2 mg/kg, po and 1 mg/kg, iv; assay type: ADME, organism-based, Canis lupus familiaris; details: in vivo; procedure, shortened: as §4
[20] = tested on: Human immunodeficiency virus; experiment: Antiviral activity against Human immunodeficiency virus harboring reverse transcriptase K101E/G190A double mutant assessed as inhibition of viral replication; assay type: functional, organism-based; procedure, shortened: as §5
[21] = Solubility of the compound in water at pH 2; assay type: physicochemical
Procedure, shortened: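 Water solubility of the solid compound measured at pH 2 and at pH 7.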

[22] = tested on: Human immunodeficiency virus; experiment: Antiviral activity against Human immunodeficiency virus harboring reverse transcriptase Y188L mutant assessed as inhibition of viral replication; assay type: functional, organism-based; procedure, shortened: as §5
[23] = tested on: Human immunodeficiency virus; experiment: Antiviral activity against multidrug-resistant Human immunodeficiency virus assessed as inhibition of viral replication; assay type: functional, organism-based; procedure, shortened: as §5
[24] = tested on: Human immunodeficiency virus; experiment: Antiviral activity against wild type Human immunodeficiency virus assessed as inhibition of viral replication; assay type: functional, organism-based
[25] = tested on: Human immunodeficiency virus; experiment: Antiviral activity against Human immunodeficiency virus harboring reverse transcriptase K101E/Y181C/G190A triple mutant assessed as inhibition of viral replication; assay type: functional, organism-based; procedure, shortened: as §5
[26] = tested on: Human immunodeficiency virus; experiment: Antiviral activity against Human immunodeficiency virus harboring reverse transcriptase K103N mutant assessed as inhibition of viral replication; assay type: functional, organism-based; procedure, shortened: as §5
[27] = Half life in Sprague-Dawley rat at 10 mg/kg, po and 2 mg/kg, iv; assay type: ADME, organism-based; details: in vivo; procedure, shortened: as §4
[28] = Volume of distribution in Sprague-Dawley rat at 10 mg/kg, po and 2 mg/kg, iv; assay type: ADME, organism-based; details: in vivo; procedure, shortened: as §4
[29] = Bioavailability in Beagle dog at 2 mg/kg, po and 1 mg/kg, iv; assay type: ADME, organism-based, Canis lupus familiaris; details: in vivo; procedure, shortened: as §4
[30] = Plasma clearance in Beagle dog at 2 mg/kg, po and 1 mg/kg, iv; assay type: ADME, organism-based, Canis lupus familiaris; procedure, shortened: as §4
[31] = Bioavailability in Sprague-Dawley rat at 10 mg/kg, po and 2 mg/kg, iv; assay type: ADME, organism-based; details: in vivo; procedure, shortened: as §4
[32] = tested on: Human immunodeficiency virus; experiment: Antiviral activity against Human immunodeficiency virus harboring reverse transcriptase Y181C mutant assessed as inhibition of viral replication; assay type: functional, organism-based; procedure, shortened: as §5
[33] = tested on: Human immunodeficiency virus; experiment: Antiviral activity against Human immunodeficiency virus harboring reverse transcriptase L100l mutant assessed as inhibition of viral replication; assay type: functional, organism-based; procedure, shortened: as §5
[34] = tested on: Canis familiaris; experiment: Dose normalised AUC in Beagle dog at 10 mg/kg, po by LC-MS analysis; assay type: ADME, organism-based, Canis lupus familiaris; design: dose 10 mg/kg, route oral; details: in vivo; procedure, shortened: as §4

| Compound | Ki [1] [µM] | IC95 [2] [µM] | Ki [3] [µM] | IC95 [4] [µM] | Ki [5] [µM] | Activity [6] | IC95 [7] [µM] | inhibition [9] | IC95 [10] [µM] | inhibition [11] | inhibition [13] | inhibition [14] | inhibition [15] | AUC/dose [17] [µM·h] | inhibition [18] | inhibition [20] | inhibition [22] | inhibition [23] | inhibition [24] | inhibition [25] | also measured |
| --- | --- | --- | --- | --- | --- | --- | --- | --- | --- | --- | --- | --- | --- | --- | --- | --- | --- | --- | --- | --- | --- |
| N#Cc1cc(Cl)cc(Oc2c(Cl)ccc3c2[nH]c(=O)n3Cc2n[nH]c3ncccc23)c1 | > 0.3 | > 0.833 | > 0.6 | > 0.833 | > 0.3 | Non-toxic |  |  |  |  |  |  |  |  |  |  |  |  |  |  |  |
| N#Cc1cc(Cl)cc(Oc2cc3c(cc2Cl)ncn3Cc2n[nH]c3ncccc23)c1 | 0.114 | 0.693 | > 0.1 |  | > 0.1 | Non-toxic | 0.732 |  |  |  |  |  |  |  |  |  |  |  |  |  |  |
| N#Cc1cc(Cl)cc(Oc2c(Cl)ccc3c2nnn3Cc2n[nH]c3ncccc23)c1 | 0.00024 | 0.0043 | 0.00043 | 0.023 | 0.00044 | Non-toxic | 0.0038 | Active | 0.018 | Active | Active | inactive | Active | 0.18 | Active | Active | inactive | Active | Active | Active | AUC/dose [8]: 0.45 µM·h; clearance [12]: 14 mL/min/kg; half-life [16]: 11.3 h; Vd [19]: 1.3 L/kg; solubility [21]: < 0.1 µg/mL; inhibition [26]: Active; half-life [27]: 4.8 h; Vd [28]: 5.5 L/kg; bioavailability [29]: 9.5%; clearance [30]: 1.6 mL/min/kg; bioavailability [31]: 7.3%; inhibition [32]: Active; inhibition [33]: Active |
| N#Cc1cc(Cl)cc(Oc2cc(OCc3n[nH]c4nc(N)ccc34)ccc2Cl)c1 | 0.0002 | 0.0049 |  | 0.026 |  | Non-toxic | 0.012 | Active | 0.027 | Active | Active | inactive | Active | 2.3 | Active | Active | inactive | Active | Active | Active | AUC/dose [34]: 3.1 µM·h; inhibition [26]: Active; inhibition [32]: Active; inhibition [33]: Active |
| NCc1cc(Cl)cc(Oc2c(Cl)ccc3c2nnn3Cc2n[nH]c3ncccc23)c1Cl |  | 0.057 |  | 0.281 |  | Non-toxic | 0.232 |  | 0.418 |  |  |  |  |  |  |  |  |  |  |  |  |
| N#Cc1cc(Cl)cc(Oc2cc3c(cc2Cl)nnn3Cc2n[nH]c3ncccc23)c1 | > 0.3 | > 0.833 | > 0.3 |  | > 0.9 | Non-toxic |  |  |  |  |  |  |  |  |  |  |  |  |  |  |  |
